From ChEMBL document CHEMBL4428138, “Design, Synthesis, and Antitumor Evaluation of 4-Amino-(1H)-pyrazole Derivatives as JAKs Inhibitors” (ACS Med Chem Lett, 2016)

Columns and labels:
HEL [1] = test: Antiproliferative activity against HEL cells harboring JAK2 V617F mutant at 5 uM after 48 hrs by MTT assay; type: functional, Homo sapiens
PC-3 = test: Antiproliferative activity against human PC3 cells after 48 hrs by MTT assay; type: functional, cell-based; conditions: PC-3, 48 h
Method in brief: (§1)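 Panel: human prostate cancer PC-3, breast cancer MCF-7, erythroleukemia HEL, myelogenous leukemia K562 and lymphoid leukemia MOLT4 lines. Cells were exposed to compound for 48 h with MTT read-out.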

MCF7 = test: Antiproliferative activity against human MCF7 cells after 48 hrs by MTT assay; type: functional, cell-based; conditions: MCF7, 48 h; method in brief: as §1
HEL [2] = test: Antiproliferative activity against HEL cells harboring JAK2 V617F mutant after 48 hrs by MTT assay; type: functional, cell-based; conditions: Homo sapiens; method in brief: as §1
K562 = test: Antiproliferative activity against human K562 cells after 48 hrs by MTT assay; type: functional, cell-based; conditions: K562, 48 h; method in brief: as §1
MOLT-4 = test: Antiproliferative activity against human MOLT4 cells after 48 hrs by MTT assay; type: functional, cell-based; conditions: MOLT-4, 48 h; method in brief: as §1
[3] = biological target: Tyrosine-protein kinase ABL1 (Homo sapiens) (UniProt P00519); test: Inhibition of ABL (unknown origin) at 20 nM relative to control
[4] = biological target: ALK tyrosine kinase receptor (Homo sapiens) (UniProt Q9UM73); test: Inhibition of ALK (unknown origin) at 20 nM relative to control
[5] = biological target: RAC-alpha serine/threonine-protein kinase (Homo sapiens) (UniProt P31749); test: Inhibition of AKT1 (unknown origin) at 20 nM relative to control
[6] = biological target: Cyclin-dependent kinase 4 (Homo sapiens) (UniProt P11802); test: Inhibition of CDK4 (unknown origin) at 20 nM relative to control
Cyclin-dependent kinase 4 (Homo sapiens), sequence (P11802 whole entry): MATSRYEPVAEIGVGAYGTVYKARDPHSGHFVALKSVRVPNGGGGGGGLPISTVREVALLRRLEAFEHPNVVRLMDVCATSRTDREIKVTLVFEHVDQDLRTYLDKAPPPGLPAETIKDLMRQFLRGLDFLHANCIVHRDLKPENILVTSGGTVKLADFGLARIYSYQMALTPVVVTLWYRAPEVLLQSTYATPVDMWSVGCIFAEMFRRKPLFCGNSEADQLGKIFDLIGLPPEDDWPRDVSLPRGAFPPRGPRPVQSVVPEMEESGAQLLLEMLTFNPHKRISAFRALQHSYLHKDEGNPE

[7] = biological target: Mast/stem cell growth factor receptor Kit (Homo sapiens) (UniProt P10721); test: Inhibition of c-Kit (unknown origin) at 20 nM relative to control
[8] = biological target: Hepatocyte growth factor receptor (Homo sapiens) (UniProt P08581); test: Inhibition of c-Met (unknown origin) at 20 nM relative to control
Hepatocyte growth factor receptor (Homo sapiens), sequence (P08581 whole entry): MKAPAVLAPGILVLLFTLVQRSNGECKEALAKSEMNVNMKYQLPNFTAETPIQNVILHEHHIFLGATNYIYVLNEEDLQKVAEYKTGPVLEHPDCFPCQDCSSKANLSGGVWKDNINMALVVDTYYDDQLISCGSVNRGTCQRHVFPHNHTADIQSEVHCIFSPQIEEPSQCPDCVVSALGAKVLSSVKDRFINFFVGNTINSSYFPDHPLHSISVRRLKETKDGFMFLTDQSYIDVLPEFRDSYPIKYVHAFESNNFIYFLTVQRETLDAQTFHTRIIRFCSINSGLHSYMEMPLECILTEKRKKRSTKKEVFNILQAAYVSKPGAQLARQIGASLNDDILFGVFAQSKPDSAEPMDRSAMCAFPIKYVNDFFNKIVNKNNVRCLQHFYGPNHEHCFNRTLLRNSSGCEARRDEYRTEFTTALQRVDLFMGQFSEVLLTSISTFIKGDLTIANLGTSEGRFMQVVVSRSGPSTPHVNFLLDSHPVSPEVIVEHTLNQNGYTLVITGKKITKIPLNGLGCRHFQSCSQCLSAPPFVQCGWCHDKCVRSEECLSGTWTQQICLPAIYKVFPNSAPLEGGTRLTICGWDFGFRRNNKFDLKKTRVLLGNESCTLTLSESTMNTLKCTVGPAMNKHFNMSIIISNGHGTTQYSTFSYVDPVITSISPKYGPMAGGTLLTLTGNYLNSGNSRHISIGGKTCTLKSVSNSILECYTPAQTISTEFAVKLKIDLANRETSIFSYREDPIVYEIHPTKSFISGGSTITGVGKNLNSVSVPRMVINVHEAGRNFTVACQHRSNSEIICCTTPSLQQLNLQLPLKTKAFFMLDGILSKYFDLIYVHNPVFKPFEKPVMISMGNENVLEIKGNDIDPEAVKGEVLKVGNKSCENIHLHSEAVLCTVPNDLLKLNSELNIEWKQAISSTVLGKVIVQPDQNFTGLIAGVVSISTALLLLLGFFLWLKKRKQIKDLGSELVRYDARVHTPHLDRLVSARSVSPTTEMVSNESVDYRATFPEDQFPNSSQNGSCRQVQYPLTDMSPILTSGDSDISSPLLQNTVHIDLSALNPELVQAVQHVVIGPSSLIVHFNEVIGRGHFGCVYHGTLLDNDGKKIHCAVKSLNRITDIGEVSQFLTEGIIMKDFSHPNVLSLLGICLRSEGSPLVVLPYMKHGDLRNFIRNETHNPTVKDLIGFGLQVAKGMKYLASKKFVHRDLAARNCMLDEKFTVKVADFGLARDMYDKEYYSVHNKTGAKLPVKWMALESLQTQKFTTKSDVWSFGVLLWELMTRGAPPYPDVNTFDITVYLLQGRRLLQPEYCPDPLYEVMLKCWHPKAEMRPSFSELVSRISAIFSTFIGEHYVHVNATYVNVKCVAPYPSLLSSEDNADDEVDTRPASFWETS

[9] = biological target: Epidermal growth factor receptor (Homo sapiens) (UniProt P00533); test: Inhibition of EGFR (unknown origin) at 20 nM relative to control
[10] = biological target: Focal adhesion kinase 1 (Homo sapiens) (UniProt Q05397); test: Inhibition of FAK (unknown origin) at 20 nM relative to control
Focal adhesion kinase 1 (Homo sapiens), sequence (Q05397 2-1052 limits assumed): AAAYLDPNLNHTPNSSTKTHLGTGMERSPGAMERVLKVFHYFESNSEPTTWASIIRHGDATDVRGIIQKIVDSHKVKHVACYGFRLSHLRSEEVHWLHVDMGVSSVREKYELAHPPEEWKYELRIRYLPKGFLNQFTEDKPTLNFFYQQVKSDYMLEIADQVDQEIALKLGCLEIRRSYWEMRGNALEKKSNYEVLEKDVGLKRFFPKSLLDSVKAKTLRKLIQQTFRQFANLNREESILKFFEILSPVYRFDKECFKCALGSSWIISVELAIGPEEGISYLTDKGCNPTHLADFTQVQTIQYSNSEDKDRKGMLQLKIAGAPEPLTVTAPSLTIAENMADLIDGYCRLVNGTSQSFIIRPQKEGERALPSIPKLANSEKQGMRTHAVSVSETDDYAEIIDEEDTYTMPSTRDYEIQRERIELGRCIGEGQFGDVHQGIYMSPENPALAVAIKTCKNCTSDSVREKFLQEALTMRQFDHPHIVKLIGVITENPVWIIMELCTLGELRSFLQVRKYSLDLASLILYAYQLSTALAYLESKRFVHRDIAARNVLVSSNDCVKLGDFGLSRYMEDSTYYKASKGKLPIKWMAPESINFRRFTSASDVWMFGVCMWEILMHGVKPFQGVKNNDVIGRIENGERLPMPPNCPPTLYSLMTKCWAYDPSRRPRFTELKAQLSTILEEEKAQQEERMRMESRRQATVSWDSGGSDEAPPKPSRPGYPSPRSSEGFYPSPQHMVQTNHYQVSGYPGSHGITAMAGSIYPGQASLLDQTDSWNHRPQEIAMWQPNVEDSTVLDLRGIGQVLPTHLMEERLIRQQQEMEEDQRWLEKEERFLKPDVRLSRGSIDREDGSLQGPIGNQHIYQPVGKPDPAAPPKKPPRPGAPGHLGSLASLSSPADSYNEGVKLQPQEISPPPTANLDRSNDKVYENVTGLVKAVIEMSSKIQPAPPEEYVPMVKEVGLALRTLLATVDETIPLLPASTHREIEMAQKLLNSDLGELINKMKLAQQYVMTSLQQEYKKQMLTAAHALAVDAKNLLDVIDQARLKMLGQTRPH

[11] = biological target: Receptor-type tyrosine-protein kinase FLT3 (Homo sapiens) (UniProt P36888); test: Inhibition of FLT3 (unknown origin) at 20 nM relative to control
Receptor-type tyrosine-protein kinase FLT3 (Homo sapiens), sequence (P36888 whole entry): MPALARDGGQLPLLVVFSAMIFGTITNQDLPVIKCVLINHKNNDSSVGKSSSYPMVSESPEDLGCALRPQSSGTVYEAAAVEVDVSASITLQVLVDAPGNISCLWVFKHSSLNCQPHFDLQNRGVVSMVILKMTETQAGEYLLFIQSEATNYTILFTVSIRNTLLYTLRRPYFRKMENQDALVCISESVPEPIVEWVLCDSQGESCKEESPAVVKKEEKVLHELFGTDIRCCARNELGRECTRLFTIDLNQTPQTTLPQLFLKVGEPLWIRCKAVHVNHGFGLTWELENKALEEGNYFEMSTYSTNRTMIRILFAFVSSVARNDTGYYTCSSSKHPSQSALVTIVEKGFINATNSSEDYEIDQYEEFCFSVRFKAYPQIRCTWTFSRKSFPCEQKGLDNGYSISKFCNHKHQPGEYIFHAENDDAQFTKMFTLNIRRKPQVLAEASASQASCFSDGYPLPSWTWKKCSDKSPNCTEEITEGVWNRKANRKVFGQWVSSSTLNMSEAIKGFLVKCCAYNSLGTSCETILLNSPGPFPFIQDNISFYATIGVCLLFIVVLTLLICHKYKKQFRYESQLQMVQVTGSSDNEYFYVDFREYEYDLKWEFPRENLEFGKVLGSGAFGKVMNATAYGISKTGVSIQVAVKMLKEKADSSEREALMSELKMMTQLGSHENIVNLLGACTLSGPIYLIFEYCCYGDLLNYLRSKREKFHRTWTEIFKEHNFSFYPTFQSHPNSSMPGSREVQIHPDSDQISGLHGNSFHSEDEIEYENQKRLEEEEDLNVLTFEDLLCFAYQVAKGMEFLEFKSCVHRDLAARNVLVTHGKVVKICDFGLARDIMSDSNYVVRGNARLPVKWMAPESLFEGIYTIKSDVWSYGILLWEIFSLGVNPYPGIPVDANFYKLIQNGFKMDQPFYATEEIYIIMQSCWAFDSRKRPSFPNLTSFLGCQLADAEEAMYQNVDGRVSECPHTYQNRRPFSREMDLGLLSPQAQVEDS

[12] = biological target: Vascular endothelial growth factor receptor 2 (Homo sapiens) (UniProt P35968); test: Inhibition of VEGFR2 (unknown origin) at 20 nM relative to control
[13] = biological target: Platelet-derived growth factor receptor alpha (Homo sapiens) (UniProt P16234); test: Inhibition of PDGFRalpha (unknown origin) at 20 nM relative to control
Platelet-derived growth factor receptor alpha (Homo sapiens), sequence (P16234 whole entry): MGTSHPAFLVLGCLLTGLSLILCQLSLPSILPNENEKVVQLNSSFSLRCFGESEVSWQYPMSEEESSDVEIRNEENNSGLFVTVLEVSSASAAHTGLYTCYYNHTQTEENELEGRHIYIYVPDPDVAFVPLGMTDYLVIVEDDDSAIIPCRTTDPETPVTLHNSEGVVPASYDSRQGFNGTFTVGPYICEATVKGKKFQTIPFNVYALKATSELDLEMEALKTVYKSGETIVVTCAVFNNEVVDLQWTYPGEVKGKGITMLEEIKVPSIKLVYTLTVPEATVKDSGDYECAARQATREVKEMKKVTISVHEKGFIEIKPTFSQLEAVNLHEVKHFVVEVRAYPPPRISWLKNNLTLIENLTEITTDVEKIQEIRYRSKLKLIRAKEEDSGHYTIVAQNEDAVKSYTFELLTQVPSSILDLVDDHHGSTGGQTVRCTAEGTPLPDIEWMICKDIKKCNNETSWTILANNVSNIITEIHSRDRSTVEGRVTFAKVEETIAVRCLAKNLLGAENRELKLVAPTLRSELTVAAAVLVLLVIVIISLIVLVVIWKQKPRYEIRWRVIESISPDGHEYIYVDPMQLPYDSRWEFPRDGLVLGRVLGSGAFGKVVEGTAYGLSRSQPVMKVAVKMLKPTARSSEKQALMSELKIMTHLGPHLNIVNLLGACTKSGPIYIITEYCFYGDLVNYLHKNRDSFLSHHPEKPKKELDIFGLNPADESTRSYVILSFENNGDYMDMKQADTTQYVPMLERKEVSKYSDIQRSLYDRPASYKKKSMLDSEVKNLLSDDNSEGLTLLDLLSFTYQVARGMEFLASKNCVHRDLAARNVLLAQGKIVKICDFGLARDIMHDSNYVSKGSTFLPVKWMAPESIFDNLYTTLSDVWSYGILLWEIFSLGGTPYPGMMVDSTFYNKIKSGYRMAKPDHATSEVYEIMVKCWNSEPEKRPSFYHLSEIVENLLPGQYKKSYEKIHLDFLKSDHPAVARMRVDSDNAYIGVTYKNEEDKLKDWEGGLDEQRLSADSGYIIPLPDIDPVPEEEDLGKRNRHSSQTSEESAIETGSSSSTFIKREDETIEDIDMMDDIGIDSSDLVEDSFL

[14] = biological target: RAF proto-oncogene serine/threonine-protein kinase (Homo sapiens) (UniProt P04049); test: Inhibition of RAF1 (unknown origin) at 20 nM relative to control
[15] = biological target: Proto-oncogene tyrosine-protein kinase Src (Homo sapiens) (UniProt P12931); test: Inhibition of SRC (unknown origin) at 20 nM relative to control
[16] = biological target: Non-receptor tyrosine-protein kinase TYK2 (Homo sapiens) (UniProt P29597); test: Inhibition of TYK2 (unknown origin) at 20 nM relative to control
[17] = Selectivity ratio of IC50 for human PC3 cells to IC50 for HEL cells harboring JAK2 V617F mutant; type: functional
[18] = Selectivity ratio of IC50 for human MCF7 cells to IC50 for HEL cells harboring JAK2 V617F mutant; type: functional
[19] = Selectivity ratio of IC50 for human MOLT4 cells to IC50 for HEL cells harboring JAK2 V617F mutant; type: functional
[20] = Selectivity ratio of IC50 for human PC3 cells to IC50 for human K562 cells; type: functional
[21] = Selectivity ratio of IC50 for human MCF7 cells to IC50 for human K562 cells; type: functional
[22] = Selectivity ratio of IC50 for human MOLT4 cells to IC50 for human K562 cells; type: functional
[23] = biological target: Tyrosine-protein kinase JAK1 (Homo sapiens, UniProt P23458); test: Inhibition of human recombinant JAK1 using Ulight-CAGAGAIETDKEYYTVKD as substrate by LANCE assay
[24] = biological target: Tyrosine-protein kinase JAK3 (Homo sapiens, UniProt P52333); test: Inhibition of human recombinant JAK3 using Ulight-CAGAGAIETDKEYYTVKD as substrate by LANCE assay

In the case of `Fc1ccc(Nc2nc(Nc3cn[nH]c3)ncc2Cl)cc1`, the Activity (HEL [1]) is reported as greater than 50%, the IC50 (PC-3) is reported as 1030 nM and the IC50 (MCF7) is reported as 1870 nM. The IC50 (HEL [2]) was 1180 nM, the IC50 (K562) was 1860 nM and the IC50 (MOLT-4) was 3280 nM.

Compound `Clc1ccccc1Nc1nc(Nc2cn[nH]c2)ncc1Cl` has an Activity (HEL [1]) greater than 50%, an IC50 (PC-3) of 1130 nM and an IC50 (MCF7) of 1100 nM. The IC50 (HEL [2]) was 1240 nM, the IC50 (K562) was 1290 nM and the IC50 (MOLT-4) was 1260 nM.

In the case of `c1ccc(Nc2nc(Nc3cn[nH]c3)nc3[nH]ccc23)cc1`, the Activity (HEL [1]) is reported as greater than 50%, the IC50 (PC-3) is reported as 4470 nM and the IC50 (MCF7) is reported as greater than 5000 nM. For the same compound, the IC50 (HEL [2]) was 350 nM, the IC50 (K562) was 370 nM and the IC50 (MOLT-4) was greater than 5000 nM. It also gave an inhibition [3] of 3.1%, an inhibition [4] of 15.1% and an inhibition [5] of -3%. The inhibition [6] was -5.3%, the inhibition [7] was 0.6% and the inhibition [8] was 6.3%. It also gave an inhibition [9] of 8.3%, an inhibition [10] of 7.4% and an inhibition [11] of 15.2%. The inhibition [12] was 0%, the inhibition [13] was 11.9% and the inhibition [14] was 3.7%. The inhibition [15] was 12.6%, the inhibition [16] was 34.6% and the “Ratio IC50” value [17] was greater than 10. For the same compound, the “Ratio IC50” value [18] was greater than 10, the “Ratio IC50” value [19] was greater than 10 and the “Ratio IC50” value [20] was greater than 10. For the same compound, the “Ratio IC50” value [21] was greater than 10 and the “Ratio IC50” value [22] was greater than 10.

Compound `N#Cc1ccccc1Nc1ccnc(Nc2cn[nH]c2)n1` has an Activity (HEL [1]) of less than 50%.

`Fc1cnc(Nc2cn[nH]c2)nc1Nc1ccccc1` gave an Activity (HEL [1]) of less than 50%.

`Clc1cccc(Nc2nc(Nc3cn[nH]c3)nc3ccccc23)c1` showed an Activity (HEL [1]) of less than 50%, an IC50 (MCF7) greater than 5000 nM and an IC50 (HEL [2]) of 9710 nM. It also gave an IC50 (K562) greater than 8300 nM.

For `Clc1ccc(Nc2ccnc(Nc3cn[nH]c3)n2)cc1`, the Activity (HEL [1]) was less than 50%.

Compound `Clc1ccccc1Nc1ccnc(Nc2cn[nH]c2)n1` has an Activity (HEL [1]) of less than 50%.

`Clc1ccccc1CNc1nc(Nc2cn[nH]c2)nc2[nH]ccc12` showed an Activity (HEL [1]) greater than 50%, an IC50 (PC-3) of 13500 nM and an IC50 (MCF7) greater than 5000 nM. For the same compound, the IC50 (K562) was 3720 nM and the IC50 (MOLT-4) was greater than 5000 nM.

For `Fc1cnc(Nc2cn[nH]c2)nc1Nc1ccc(Cl)cc1`, the Activity (HEL [1]) was less than 50%, the IC50 (PC-3) was 10400 nM and the IC50 (HEL [2]) was 3960 nM. It also gave an IC50 (K562) of 3790 nM.

In the case of `Clc1ccc(Nc2nc(Nc3cn[nH]c3)nc3[nH]ccc23)cc1`, the Activity (HEL [1]) is reported as greater than 50%.

`N#CC[C@H](C1CCCC1)n1cc(-c2ncnc3[nH]ccc23)cn1` [RUXOLITINIB] gave an IC50 (PC-3) greater than 5000 nM, an IC50 (MCF7) greater than 5000 nM and an IC50 (HEL [2]) of 2620 nM. It also gave an IC50 (K562) of 10300 nM.

`Clc1cnc(Nc2cn[nH]c2)nc1Nc1ccccc1` gave an Activity (HEL [1]) greater than 50%, an IC50 (PC-3) of 5380 nM and an IC50 (MCF7) of 3660 nM. The IC50 (HEL [2]) was 5930 nM, the IC50 (K562) was greater than 8300 nM and the IC50 (MOLT-4) was greater than 5000 nM.

For `C#Cc1cccc(Nc2ccnc(Nc3cn[nH]c3)n2)c1`, the Activity (HEL [1]) was less than 50%.

`Clc1ccc(Nc2nc(Nc3cn[nH]c3)nc3ccccc23)cc1` gave an Activity (HEL [1]) of less than 50%.

`Clc1cccc(Nc2nc(Nc3cn[nH]c3)ncc2Cl)c1` gave an IC50 [23] of 3.4 nM, an IC50 [24] of 3.5 nM and an Activity (HEL [1]) greater than 50%. For the same compound, the IC50 (PC-3) was 1080 nM, the IC50 (MCF7) was 1330 nM and the IC50 (HEL [2]) was 1080 nM. The IC50 (K562) was 770 nM, the IC50 (MOLT-4) was 1610 nM and the inhibition [3] was -3.1%. It also gave an inhibition [4] of 6.9%, an inhibition [5] of 7.5% and an inhibition [6] of 36.2%. For the same compound, the inhibition [7] was 12.1%, the inhibition [8] was 17.9% and the inhibition [9] was 10.5%. It also gave an inhibition [10] of 33.5%, an inhibition [11] of 78.7% and an inhibition [12] of 48.6%. For the same compound, the inhibition [13] was 54.1%, the inhibition [14] was -7.1% and the inhibition [15] was 27%. The inhibition [16] was 79.4%.

Work on `Clc1ccccc1CNc1nc(Nc2cn[nH]c2)nc2ccccc12` yielded an Activity (HEL [1]) of less than 50%.

With `COc1ccc(Nc2nc(Nc3cn[nH]c3)nc3[nH]ccc23)cc1` the Activity (HEL [1]) was greater than 50%.

Work on `COc1ccc(Nc2nc(Nc3cn[nH]c3)ncc2F)cc1` yielded an Activity (HEL [1]) of less than 50%.

With `C#Cc1cccc(Nc2nc(Nc3cn[nH]c3)nc3ccccc23)c1` the Activity (HEL [1]) was less than 50%.

Compound `COc1ccc(Nc2nc(Nc3cn[nH]c3)ncc2Cl)cc1` has an Activity (HEL [1]) greater than 50%, an IC50 (PC-3) of 2300 nM and an IC50 (HEL [2]) of 1760 nM. The IC50 (K562) was 2080 nM.

Compound `Clc1ccc(Nc2nc(Nc3cn[nH]c3)ncc2Cl)cc1` has an Activity (HEL [1]) greater than 50%, an IC50 (PC-3) of 2570 nM and an IC50 (MCF7) of 1930 nM. It also gave an IC50 (HEL [2]) of 1530 nM, an IC50 (K562) of 1700 nM and an IC50 (MOLT-4) of 1370 nM.

`COc1ccc(Nc2nc(Nc3cn[nH]c3)nc3ccccc23)cc1` showed an Activity (HEL [1]) of less than 50%.

In the case of `c1ccc(Nc2nc(Nc3cn[nH]c3)nc3ccccc23)cc1`, the Activity (HEL [1]) is reported as less than 50%.
